This is an account of results in ChEMBL document CHEMBL3091335, “Design and synthesis of potent and selective P2X₃ receptor antagonists derived from PPADS as potential pain modulators” (Eur J Med Chem, 2013).

Active and inactive are the calls of the source. The rule behind the calls is not given here.

The target in test [1] is T1, P2X purinoceptor 7 (Homo sapiens) (UniProt Q99572).
T1 sequence (whole entry): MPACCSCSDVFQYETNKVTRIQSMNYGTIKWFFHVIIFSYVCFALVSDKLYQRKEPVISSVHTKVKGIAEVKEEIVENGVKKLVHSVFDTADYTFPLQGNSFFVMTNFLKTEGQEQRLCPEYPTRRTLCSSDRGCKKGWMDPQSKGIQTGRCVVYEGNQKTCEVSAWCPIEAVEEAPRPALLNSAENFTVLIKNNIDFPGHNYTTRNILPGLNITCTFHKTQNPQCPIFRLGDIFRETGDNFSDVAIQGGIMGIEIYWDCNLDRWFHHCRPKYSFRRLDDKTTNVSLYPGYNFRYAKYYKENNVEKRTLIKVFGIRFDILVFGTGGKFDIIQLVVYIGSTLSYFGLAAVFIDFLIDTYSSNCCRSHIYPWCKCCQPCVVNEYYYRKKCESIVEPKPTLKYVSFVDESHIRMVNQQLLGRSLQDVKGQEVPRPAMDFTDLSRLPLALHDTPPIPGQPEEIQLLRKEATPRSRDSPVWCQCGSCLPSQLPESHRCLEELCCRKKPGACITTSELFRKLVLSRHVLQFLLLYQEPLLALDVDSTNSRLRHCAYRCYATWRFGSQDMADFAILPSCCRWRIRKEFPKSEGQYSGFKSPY
The test is described as follows: Antagonist activity at human P2X7 receptor expressed in HEK293 cells assessed as inhibition of BzATP-induced accumulation of ethidium+ at 10 uM after 120 mins by fluorescence assay relative to control. In kind it is cell-based. An outline of the steps:
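HEK293 cells expressing hP2X7 were grown in DMEM with 10% FBS at 37 °C under 5% CO2, harvested with trypsin/EDTA and resuspended at 2.5 × 10⁶ cells/mL in KCl/glucose/EDTA/HEPES buffer (pH 7.4) with ethidium bromide. Cells were plated at 2 × 10⁵ cells/well with BzATP and incubated at 37 °C for 120 min. Fluorescence was read at ex 530/em 590 nm; mean ± SEM, n≥3.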

The target in test [2] is T2, P2X purinoceptor 1 (Mus musculus) (UniProt P51576).
T2 sequence (whole entry): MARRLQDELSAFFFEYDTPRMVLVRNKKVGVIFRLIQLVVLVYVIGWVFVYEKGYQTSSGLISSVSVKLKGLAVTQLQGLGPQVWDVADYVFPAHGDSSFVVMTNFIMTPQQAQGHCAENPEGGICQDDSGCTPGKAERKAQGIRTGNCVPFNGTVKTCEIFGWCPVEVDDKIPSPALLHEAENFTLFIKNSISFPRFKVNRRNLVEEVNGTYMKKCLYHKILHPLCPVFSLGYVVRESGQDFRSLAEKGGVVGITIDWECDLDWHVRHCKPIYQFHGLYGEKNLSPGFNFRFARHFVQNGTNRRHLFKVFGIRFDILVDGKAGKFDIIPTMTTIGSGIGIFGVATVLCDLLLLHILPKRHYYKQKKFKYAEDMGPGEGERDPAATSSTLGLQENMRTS
The test is described as follows: Antagonist activity at recombinant mouse P2X1 receptor expressed in Xenopus oocytes assessed as inhibition of ATP-induced ion current at 10 uM preincubated for 20 mins followed by ATP addition by two-electrode voltage clamp assay relative to control. In kind it is cell-based. In outline:
(§1)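 Defolliculated Xenopus oocytes were injected with mP2X1 or hP2X3 cRNA (40 nL), held 24 h at 18 °C in Barth's solution, then stored at 4 °C for up to 12 days. Two-electrode voltage clamp was run at Vh −70 mV in HEPES/BaCl2 buffer at pH 7.5. ATP was superfused for 60–120 s with 20 min washout. Currents were normalized to the ATP response, giving % inhibition or IC50 from inhibition curves; mean ± SEM, n≥3.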
On the technique in general: Two-electrode voltage clamp is typically applied to oocytes expressing channels or transporters.

The next test has as its target T3, P2X purinoceptor 3 (Homo sapiens, UniProt P56373).
T3 sequence (P56373 whole entry): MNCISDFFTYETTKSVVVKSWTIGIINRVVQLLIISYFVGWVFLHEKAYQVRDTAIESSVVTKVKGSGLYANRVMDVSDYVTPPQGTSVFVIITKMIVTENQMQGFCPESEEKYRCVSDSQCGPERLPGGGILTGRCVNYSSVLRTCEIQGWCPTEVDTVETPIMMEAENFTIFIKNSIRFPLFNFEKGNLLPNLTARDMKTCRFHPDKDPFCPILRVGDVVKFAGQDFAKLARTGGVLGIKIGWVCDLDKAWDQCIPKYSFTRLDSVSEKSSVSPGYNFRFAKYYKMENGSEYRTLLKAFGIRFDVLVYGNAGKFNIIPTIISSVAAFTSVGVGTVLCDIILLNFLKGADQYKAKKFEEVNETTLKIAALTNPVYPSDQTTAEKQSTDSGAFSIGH
Description: Antagonist activity at recombinant human P2X3 receptor expressed in Xenopus oocytes assessed as inhibition of ATP-induced ion current preincubated for 20 mins followed by ATP addition by two-electrode voltage clamp assay. In kind it is cell-based. In outline:
as §1

In test [3] the target is T4, P2X purinoceptor 3 (Homo sapiens) (UniProt P56373).
T4 sequence (whole entry): T3 sequence (P56373 whole entry)
Description: Antagonist activity at recombinant human P2X3 receptor expressed in Xenopus oocytes assessed as inhibition of ATP-induced ion current at 10 uM preincubated for 20 mins followed by ATP addition by two-electrode voltage clamp assay relative to control. The class given is cell-based. In outline: as §1

The target in the next test is T5, P2X purinoceptor 1 (Mus musculus, UniProt P51576).
T5 sequence (P51576 whole entry): T2 sequence (whole entry)
The test is described as follows: Antagonist activity at recombinant mouse P2X1 receptor expressed in Xenopus oocytes assessed as inhibition of ATP-induced ion current preincubated for 20 mins followed by ATP addition by two-electrode voltage clamp assay. In kind it is cell-based. An outline of the steps:
as §1

Test [4] can be described thus: Antinociceptive activity in rat spinal dorsal horn assessed as inhibition of electrically-stimulated long term potentiation at 20 uM by Di-4-ANEPPS dye-based assay relative to control. The class given is functional. Particulars: Dorsal horn of spinal cord. An outline of the steps:
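Ex vivo rat spinal cord slices (0.5 mm) loaded with voltage-sensitive dye Di-4-ANEPPS; optical signal in dorsal horn monitored before and after LTP induction by 2 Hz electrical stimulation (0.5 msec pulse) for 2 min. Expressed as % inhibition of LTP with compound treatment; means ± SD of 4 samples; pregabalin positive control.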

For the compound `Cc1nc(Cc2cccc3ccccc23)c(C(=O)O)c(C(=O)O)c1O`, the inhibition entry in test [1] is “inactive”. In addition, the inhibition in test [2] was 48.7%. For the same compound, on P2X purinoceptor 3, the IC50 was found to be 1250 nM.

Regarding `Cc1nc(Cc2ccccc2)c(C(=O)O)c(C(=O)O)c1O`, the inhibition entry in test [1] was “inactive”. For the same compound, the figures for the inhibition in test [2] and in test [3] were 54.2% and 31.4%, respectively.

Regarding `Cc1nc(CCc2ccccc2)c(C(=O)O)c(C(=O)O)c1O`, the IC50 at P2X purinoceptor 1 was found to be 645 nM; at P2X purinoceptor 3, 797 nM. Besides, in test [1], the inhibition entry was “inactive”.

For the compound `Cc1nc(NC(=O)c2ccccc2)c(C(=O)O)c(C(=O)O)c1O`, the inhibition entry in test [1] is “inactive”. Besides, at P2X purinoceptor 3, the IC50 turned out to be 723 nM.

Turning to `CC(=O)c1c(O)c(C)nc(CCc2ccccc2)c1C(=O)O`, the inhibition result in test [1] was “inactive”. Moreover, the values for the inhibition in test [2] and in test [3] were 47.9% and 37.3%, respectively.

Take `Cc1nc(Cc2cccc3ccccc23)c2c(c1O)C(O)OC2=O` (stereo not drawn): the inhibition in test [1] was 14.8%. Also, the IC50 on P2X purinoceptor 3 amounted to 856 nM.

Regarding `COc1ccccc1CCc1nc(C)c(O)c(C(=O)O)c1C(=O)O`, the inhibition result in test [1] was “inactive”. The inhibition was 49.8% in test [2] and 34.5% in test [3].

Regarding `Cc1nc(-c2cccc(Oc3ccccc3)c2)c(C(=O)O)c(C(=O)O)c1O`, in test [1], the inhibition result is “inactive”. Besides, in test [2], the inhibition was found to be 49.7%. The 50% inhibitory concentration (IC50) on P2X purinoceptor 3 amounted to 3300 nM.

Regarding `Cc1nc(CC(c2ccccc2)c2ccccc2)c(C(=O)O)c(C(=O)O)c1O`, in test [1], the inhibition result was “inactive”. Moreover, the inhibition in test [2] came out at 42%. For the same compound, the IC50 on P2X purinoceptor 3 amounted to 824 nM.

With `COc1cccc(CCc2nc(C)c(O)c(C(C)=O)c2C(=O)O)c1`, in test [1], the inhibition entry was “inactive”. For the same compound, the inhibition stood at 29.9% in test [2] and 15.8% in test [3].

In the case of `CC(=O)c1c(O)c(C)nc(/C=C/c2ccccc2)c1C(=O)O`, the inhibition result in test [1] is “inactive”. The inhibition was determined as 52.4% in test [2] and 27.4% in test [3].

In the case of `COc1ccc(CCc2nc(C)c(O)c(C(=O)O)c2C(=O)O)cc1`, the IC50 at P2X purinoceptor 1 was 446 nM; at P2X purinoceptor 3, 460 nM. For the same compound, in test [1], the inhibition entry was “inactive”.

Regarding `Cc1nc(Cc2cccc(Oc3ccccc3)c2)c(C(=O)O)c(C(=O)O)c1O`, the inhibition result in test [1] was “inactive”. In addition, the inhibition in test [2] worked out at 41.8%. Moreover, the half-inhibitory concentration (IC50) at P2X purinoceptor 3 was 474 nM.

In the case of `Cc1nc(Cc2cccc3ccccc23)c(CCC(=O)O)c(C=O)c1O`, the inhibition in test [1] came out at 43.4%. For the same compound, the IC50 on P2X purinoceptor 3 amounted to 636 nM.

As for `Cc1nc(Cc2cccc(Oc3ccccc3)c2)c(CCC(=O)O)c(C=O)c1O`, the figures for the inhibition in test [1] and in test [2] were 10.2% and 23%, respectively. At P2X purinoceptor 3, the IC50 turned out to be 366 nM.

In the case of `COc1cccc(CCc2nc(C)c(O)c(C(=O)O)c2C(=O)O)c1`, the inhibition result in test [1] was “inactive”. Besides, the inhibition in test [2] was 52.4%; in test [3], 45.5%.

In the case of `Cc1nc(Cc2cccc(Oc3ccccc3)c2)c2c(c1O)C(O)OC2=O` (stereo not drawn), the inhibition is 27.1% in test [1] and 45% in test [2]. Moreover, the IC50 on P2X purinoceptor 3 amounted to 652 nM.

Regarding `Cc1nc(CCc2cccc(Oc3ccccc3)c2)c(C(=O)O)c(C(=O)O)c1O`, the inhibition result in test [1] is “inactive”. In addition, in test [2], the inhibition was determined as 38.3%. Also, the half-inhibitory concentration (IC50) on P2X purinoceptor 3 was 587 nM.

In the case of `Cc1nc(CCc2ccc(C(=O)O)cc2)c(C(=O)O)c(C(=O)O)c1O`, the concentration for half-maximal inhibition (IC50) at P2X purinoceptor 1 was 267 nM; at P2X purinoceptor 3, 458 nM. The inhibition entry in test [1] was “inactive”.

For the compound `CC(=O)c1c(O)c(C)nc(Cc2ccccc2)c1C(=O)O`, in test [1], the inhibition result is “inactive”. Also, the inhibition in test [2] worked out at 44.2%; in test [3], 18.3%.

On to `Cc1nc(Cc2cccc3ccccc23)c(/C=C/C(=O)O)c(C=O)c1O`, for which the values for the inhibition in test [1] and in test [2] were 48.4% and 22%, respectively. For the same compound, the half-maximal inhibitory concentration (IC50) at P2X purinoceptor 3 amounted to 145 nM.

As to `COc1ccc(CCc2nc(C)c(O)c(C(C)=O)c2C(=O)O)cc1`, in test [1], the inhibition entry is “inactive”. In addition, the figures for the inhibition in test [2] and in test [3] were 52% and 42.2%, respectively.

In the case of `Cc1nc(NC(=O)c2cccc(Oc3ccccc3)c2)c(C(=O)O)c(C(=O)O)c1O`, the inhibition result in test [1] was “inactive”. In addition, at P2X purinoceptor 3, the IC50 is 928 nM.

`Cc1cc(C(=O)O)c(C(=O)O)c(NC(=O)c2ccccc2)n1`: the inhibition result in test [1] and in test [3] was “inactive” throughout.

For `Cc1nc(Cc2ccc(Oc3ccccc3)cc2)c(C(=O)O)c(C(=O)O)c1O`, in test [1], the inhibition result is “inactive”. The inhibition in test [2] worked out at 40%. Further, the half-inhibitory concentration (IC50) at P2X purinoceptor 3 was found to be 1050 nM.

As for `Cc1nc(Cc2cccc(Oc3ccccc3)c2)c(CCC(=O)O)c(C(=O)O)c1O`, the inhibition result in test [1] was “inactive”. In addition, in test [2], the inhibition was 31.7%. The IC50 at P2X purinoceptor 3 was 638 nM.

In the case of `Cc1nc(/C=C/c2ccccc2)c(C(=O)O)c(C(=O)O)c1O`, the IC50 at P2X purinoceptor 1 was found to be 768 nM; on P2X purinoceptor 3, 920 nM. For the same compound, in test [1], the inhibition result is “inactive”.

Consider `CC(C)C[C@H](CN)CC(=O)O` [PREGABALIN], for which the inhibition at 20 µM in test [4] is 31%.

Regarding `Cc1nc(Cc2ccccc2Oc2ccccc2)c(C(=O)O)c(C(=O)O)c1O`, the inhibition result in test [1] is “inactive”. Moreover, the inhibition in test [2] worked out at 49.6%. Moreover, the IC50 at P2X purinoceptor 3 was 2930 nM.

Regarding `COc1ccccc1CCc1nc(C)c(O)c(C(C)=O)c1C(=O)O`, the inhibition entry in test [1] is “inactive”. Further, the results for the inhibition in test [2] and in test [3] were 11.4% and 6.3%, respectively.

As to `Cc1nc(COCc2ccccc2)c(C(=O)O)c(C(=O)O)c1O`, the inhibition result in test [1] was “inactive”. Moreover, in test [3], the inhibition came to 23.1%.

As to `Cc1nc(Cc2cccc(Oc3ccccc3)c2)c(/C=C/C(=O)O)c(C(=O)O)c1O`, the inhibition result in test [1] was “inactive”. Also, the inhibition in test [2] came out at 33.7%. The 50% inhibitory concentration (IC50) on P2X purinoceptor 3 amounted to 377 nM.

One may read the inhibition as the share of the control response that was lost under treatment. Usually IC50 stands for the concentration that gives 50% inhibition.
